Reference: ChEMBL document CHEMBL5260806, “Hydrogen peroxide activated quinone methide precursors with enhanced DNA cross-linking capability and cytotoxicity towards cancer cells” (Eur J Med Chem, 2017)

Experiments:
DNA = experiment: Potentiation of H2O2 induced [32P]-labeled 49-mer oligonucleotide duplex DNA 25 (unknown origin) interstrand cross-linking at pH 8 in phosphate buffer solution assessed as rate constant and measured for 24 hrs by PAGE analysis; type: functional
RPMI-8226 = experiment: Anticancer activity against human RPMI-8226 cells assessed as cell growth inhibition at 10 uM incubated for 48 hrs by sulforhodamine B assay; type: functional; details: read-out: GI
Method in brief: (§1)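 NCI DTP 60-cell-line screen run at National Cancer Institute. Cells grown in RPMI 1640 with 5% fetal bovine serum and 2 mM L-glutamine, seeded at 5,000–40,000 cells/well depending on doubling time. Single-dose screen at 10 µM gives growth percentage; dose-response series gives GI50.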

COLO 205 [1] = experiment: Anticancer activity against human COLO 205 cells assessed as cell growth inhibition at 10 uM incubated for 48 hrs by sulforhodamine B assay; type: functional; details: read-out: GI
Method in brief: (§2)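 NCI-60 screen: cell lines grown in RPMI 1640 with 5% FBS and 2 mM L-glutamine, plated in 96-well plates at 5,000–40,000 cells/well depending on doubling time. Each line has one single-dose arm at 10 µM and one dose-response arm giving GI50.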

HCT-15 = experiment: Anticancer activity against human HCT-15 cells assessed as cell growth inhibition at 10 uM incubated for 48 hrs by sulforhodamine B assay; type: functional; details: read-out: GI; method in brief: as §2
LOX IMVI = experiment: Anticancer activity against human LOX IMVI cells assessed as cell growth inhibition at 10 uM incubated for 48 hrs by sulforhodamine B assay; type: functional; details: read-out: GI; method in brief: as §2
UACC-62 = experiment: Anticancer activity against human UACC-62 cells assessed as cell growth inhibition at 10 uM incubated for 48 hrs by sulforhodamine B assay; type: functional; details: read-out: GI
OVCAR-4 = experiment: Anticancer activity against human OVCAR-4 cells assessed as cell growth inhibition at 10 uM incubated for 48 hrs by sulforhodamine B assay; type: functional; details: read-out: GI; method in brief: as §1
OVCAR-5 = experiment: Anticancer activity against human OVCAR-5 cells assessed as cell growth inhibition at 10 uM incubated for 48 hrs by sulforhodamine B assay; type: functional; details: read-out: GI; method in brief: as §1
786-0 = experiment: Anticancer activity against human 786-0 cells assessed as cell growth inhibition at 10 uM incubated for 48 hrs by sulforhodamine B assay; type: functional; details: read-out: GI; method in brief: as §2
ACHN [2] = experiment: Anticancer activity against human ACHN cells assessed as cell growth inhibition at 10 uM incubated for 48 hrs by sulforhodamine B assay; type: functional; details: read-out: GI; method in brief: as §2
TK-10 = experiment: Anticancer activity against human TK-10 cells assessed as cell growth inhibition at 10 uM incubated for 48 hrs by sulforhodamine B assay; type: functional; details: read-out: GI
DU-145 = experiment: Anticancer activity against human DU-145 cells assessed as cell growth inhibition at 10 uM incubated for 48 hrs by sulforhodamine B assay; type: functional; details: read-out: GI; method in brief: as §2
BT-549 = experiment: Anticancer activity against human BT-549 cells assessed as cell growth inhibition at 10 uM incubated for 48 hrs by sulforhodamine B assay; type: functional; details: read-out: GI; method in brief: as §2
T47D [3] = experiment: Anticancer activity against human T47D cells assessed as cell growth inhibition at 10 uM incubated for 48 hrs by sulforhodamine B assay; type: functional; details: read-out: GI
EKVX = experiment: Anticancer activity against human EKVX cells assessed as cell growth inhibition at 10 uM incubated for 48 hrs by sulforhodamine B assay; type: functional; details: read-out: GI; method in brief: as §2
HOP-92 = experiment: Anticancer activity against human HOP-92 cells assessed as cell growth inhibition at 10 uM incubated for 48 hrs by sulforhodamine B assay; type: functional; details: read-out: GI; method in brief: as §2
Malme-3M = experiment: Anticancer activity against human Malme-3M cells assessed as cell growth inhibition at 10 uM incubated for 48 hrs by sulforhodamine B assay; type: functional; details: read-out: GI; method in brief: as §1
NCI-H226 = experiment: Anticancer activity against human NCI-H226 cells assessed as cell growth inhibition incubated for 48 hrs by sulforhodamine B assay; type: functional; method in brief: as §1
COLO 205 [4] = experiment: Anticancer activity against human COLO 205 cells assessed as cell growth inhibition incubated for 48 hrs by sulforhodamine B assay; type: functional; method in brief: as §2
HCC 2998 = experiment: Anticancer activity against human HCC 2998 cells assessed as cell growth inhibition incubated for 48 hrs by sulforhodamine B assay; type: functional; method in brief: as §2
SF-295 = experiment: Anticancer activity against human SF-295 cells assessed as cell growth inhibition incubated for 48 hrs by sulforhodamine B assay; type: functional; method in brief: as §1
SF-539 = experiment: Anticancer activity against human SF-539 cells assessed as cell growth inhibition incubated for 48 hrs by sulforhodamine B assay; type: functional; method in brief: as §1
M14 = experiment: Anticancer activity against human M14 cells assessed as cell growth inhibition incubated for 48 hrs by sulforhodamine B assay; type: functional; method in brief: as §2
OVCAR-3 = experiment: Anticancer activity against human OVCAR-3 cells assessed as cell growth inhibition incubated for 48 hrs by sulforhodamine B assay; type: functional; method in brief: as §1
A498 [5] = experiment: Anticancer activity against human A498 cells assessed as cell growth inhibition incubated for 48 hrs by sulforhodamine B assay; type: functional; method in brief: as §2
UO-31 = experiment: Anticancer activity against human UO-31 cells assessed as cell growth inhibition incubated for 48 hrs by sulforhodamine B assay; type: functional
MCF7 = experiment: Anticancer activity against human MCF7 cells assessed as cell growth inhibition incubated for 48 hrs by sulforhodamine B assay; type: functional; method in brief: as §1
MDA-MB-231 = experiment: Anticancer activity against human MDA-MB-231 cells assessed as cell growth inhibition incubated for 48 hrs by sulforhodamine B assay; type: functional; method in brief: as §1
T47D [6] = experiment: Anticancer activity against human T47D cells assessed as cell growth inhibition incubated for 48 hrs by sulforhodamine B assay; type: functional
MDA-MB-468 [7] = experiment: Anticancer activity against human MDA-MB-468 cells assessed as cell growth inhibition incubated for 48 hrs by sulforhodamine B assay; type: functional; method in brief: as §1
CAKI-1 = experiment: Anticancer activity against human CAKI-1 cells assessed as cell growth inhibition incubated for 48 hrs by sulforhodamine B assay; type: functional; method in brief: as §2
A498 [8] = experiment: Anticancer activity against human A498 cells assessed inhibition of cell growth after 48 hrs by CellTiter-Glo luminescent assay; type: functional, cell-based; details: A498, 48 h
Method in brief: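 Human tumour cells kept in RPMI 1640 with 5% FBS and 2 mM L-glutamine, seeded at 5,000–10,000 cells/well and left 2–3 h at 37°C, 5% CO2. Drugs taken from 20 mM DMSO stocks, serially halved ten times in DMSO, then added at 1:100 dilution. Cells exposed for 48 h at 37°C. Viability read by CellTiter-Glo luminescence after 10 min at room temperature.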

ACHN [9] = experiment: Anticancer activity against human ACHN cells assessed inhibition of cell growth after 48 hrs by CellTiter-Glo luminescent assay; type: functional, cell-based
Method in brief: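 Renal lines grown in RPMI 1640 with 5% FBS and 2 mM L-glutamine, plated at 5,000–10,000 cells/well in 384-well plates and held 2–3 h at 37 °C, 5% CO2. Compounds were made as 20 mM DMSO stocks, given as ten 2-fold serial dilutions diluted 1:100 into cells, and incubated 48 h. Read-out was CellTiter-Glo luminescence after 10 min at room temperature.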

MDA-MB-468 [10] = experiment: Anticancer activity against human MDA-MB-468 cells assessed inhibition of cell growth after 48 hrs by CellTiter-Glo luminescent assay; type: functional, cell-based; details: MDA-MB-468, 48 h
Method in brief: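 Cells grown in RPMI 1640 with 5% fetal bovine serum and 2 mM L-glutamine, seeded at 5,000–10,000 cells/well in 384-well plates, preincubated 2–3 h at 37°C, 5% CO2. DMSO stocks (20 mM) serially diluted 2-fold ten times, then added at 1:100. Exposure 48 h at 37°C. Viability read by CellTiter-Glo luminescence after 10 min at room temperature; IC50 derived.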

Compound: COc1cc(CBr)c(B2OC(C)(C)C(C)(C)O2)c(CBr)c1
- Ka (DNA): 0.000237 s⁻¹
- inhibition of growth at 10 µM (RPMI-8226): < 50%
- inhibition of growth at 10 µM (COLO 205 [1]): < 50%
- inhibition of growth at 10 µM (HCT-15): < 50%
- inhibition of growth at 10 µM (LOX IMVI): < 50%
- inhibition of growth at 10 µM (UACC-62): < 50%
- inhibition of growth at 10 µM (OVCAR-4): < 50%
- inhibition of growth at 10 µM (OVCAR-5): < 50%
- inhibition of growth at 10 µM (786-0): < 50%
- inhibition of growth at 10 µM (ACHN [2]): < 50%
- inhibition of growth at 10 µM (TK-10): < 50%
- inhibition of growth at 10 µM (DU-145): < 50%
- inhibition of growth at 10 µM (BT-549): < 50%
- inhibition of growth at 10 µM (T47D [3]): < 50%
- inhibition of growth at 10 µM (EKVX): < 50%
- inhibition of growth at 10 µM (HOP-92): < 50%
- inhibition of growth at 10 µM (Malme-3M): < 50%
- GI50 (NCI-H226): 2 µM
- GI50 (COLO 205 [4]): 2 µM
- GI50 (HCC 2998): 2 µM
- GI50 (SF-295): 2 µM
- GI50 (SF-539): 2 µM
- GI50 (M14): 2 µM
- GI50 (OVCAR-3): 2 µM
- GI50 (A498 [5]): 2 µM
- GI50 (UO-31): 2 µM
- GI50 (MCF7): 2 µM
- GI50 (MDA-MB-231): 2 µM
- GI50 (T47D [6]): 2 µM
- GI50 (MDA-MB-468 [7]): 2 µM
- GI50 (CAKI-1): 2 µM
- IC50 (A498 [8]): 18.1 µM
- IC50 (ACHN [9]): 20 µM
- IC50 (MDA-MB-468 [10]): 9 µM
